In ChEMBL document CHEMBL4007497, “Development of Potent and Selective Antagonists for the UTP-Activated P2Y4 Receptor” (J Med Chem, 2017):
The source made the active and inactive calls. No cut-off for these calls is given here.

Key:
P2Y purinoceptor 4 [1] = biological target: T1, P2Y purinoceptor 4 (Homo sapiens, UniProt P51582); experiment: Antagonist activity at human P2Y4 receptor transfected in human 1321N1 cells assessed as inhibition of UTP-activated intracellular calcium mobilization preincubated for 30 mins followed by UTP addition by fluo-4-dye based fluorescence assay; type: functional, cell-based
In short: (§1)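 1321N1 astrocytoma cells stably expressing the human P2Y subtype, grown in DMEM with 10 % FCS and 200 μg/mL G418 at 37 °C. Plated 50,000 cells/well about 24 h before testing. Cells loaded with fluo-4 AM for 1 h, then placed in HBSS and preincubated 30 min with compound. Agonist was injected at about EC80: ADP 500 nM (P2Y1), UTP 500 nM (P2Y2, P2Y4), UDP 750 nM (P2Y6). Fluorescence read at ex 488/em 525 nm. At least three independent experiments in duplicate. IC50 obtained by nonlinear regression.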

P2Y purinoceptor 1 = P2Y purinoceptor 1 (Homo sapiens, UniProt P47900); experiment: Antagonist activity at human P2Y1 receptor transfected in human 1321N1 cells assessed as inhibition of ADP-activated intracellular calcium mobilization preincubated for 30 mins followed by ADP addition by fluo-4-dye based fluorescence assay; type: functional, cell-based; in short: as §1
P2Y purinoceptor 2 = P2Y purinoceptor 2 (Homo sapiens, UniProt P41231); experiment: Antagonist activity at human P2Y2 receptor transfected in human 1321N1 cells assessed as inhibition of UTP-activated intracellular calcium mobilization preincubated for 30 mins followed by UTP addition by fluo-4-dye based fluorescence assay; type: functional, cell-based; in short: as §1
P2Y purinoceptor 6 = P2Y purinoceptor 6 (Homo sapiens, UniProt Q15077); experiment: Antagonist activity at human P2Y6 receptor transfected in human 1321N1 cells assessed as inhibition of UDP-activated intracellular calcium mobilization preincubated for 30 mins followed by UDP addition by fluo-4-dye based fluorescence assay; type: functional, cell-based; in short: as §1
P2Y purinoceptor 12 [2] = biological target: T2, P2Y purinoceptor 12 (Homo sapiens, UniProt Q9H244); experiment: Antagonist activity at human P2Y12 receptor expressed in CHO cells assessed as inhibition of 2-MeSADP-induced beta-arrestin translocation preincubated for 30 mins followed by 2-MeSADP addition measured after 90 mins by luminescence-based topcount method; type: cell-based
P2Y purinoceptor 4 [3] = biological target: T1, P2Y purinoceptor 4; experiment: Non-competitive antagonist activity at human P2Y4 receptor transfected in human 1321N1 cells assessed as inhibition of UTP-activated intracellular calcium mobilization at 15 uM preincubated for 30 mins followed by UTP addition by fluo-4-dye based fluorescence assay; type: functional, cell-based
In short: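 Fluo-4-loaded 1321N1 cells stably expressing human P2Y4 were preincubated 30 min with fixed antagonist concentrations up to 15 μM in HBSS. Full UTP concentration-response curves were then recorded by injecting UTP and reading fluorescence immediately (ex 488/em 525 nm). The mode of antagonism was judged from depression of the maximum versus rightward shift. EC50 values were compared by unpaired t-test.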

P2Y purinoceptor 12 [4] = biological target: T2, P2Y purinoceptor 12; experiment: Competitive antagonist activity at human P2Y12 receptor expressed in CHO cells assessed as forskolin/ 2-methylthio-ADP-induced cAMP production preincubated for 10 mins followed 2-methylthio-ADP addition measured after 3.5 hrs by luciferase reporter gene assay; type: functional, cell-based; conditions: read-out: pA2 (converted)

T1 sequence (P51582 whole entry): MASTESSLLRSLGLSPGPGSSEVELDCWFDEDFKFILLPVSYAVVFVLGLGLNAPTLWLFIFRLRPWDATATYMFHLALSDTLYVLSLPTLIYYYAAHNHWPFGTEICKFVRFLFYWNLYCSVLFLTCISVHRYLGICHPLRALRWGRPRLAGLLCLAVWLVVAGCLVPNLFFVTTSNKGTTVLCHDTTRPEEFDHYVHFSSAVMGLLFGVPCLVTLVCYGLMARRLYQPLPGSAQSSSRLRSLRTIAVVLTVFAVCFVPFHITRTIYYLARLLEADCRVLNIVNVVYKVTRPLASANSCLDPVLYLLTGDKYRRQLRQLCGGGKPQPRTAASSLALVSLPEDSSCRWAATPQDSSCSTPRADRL
T2 sequence (Q9H244 whole entry): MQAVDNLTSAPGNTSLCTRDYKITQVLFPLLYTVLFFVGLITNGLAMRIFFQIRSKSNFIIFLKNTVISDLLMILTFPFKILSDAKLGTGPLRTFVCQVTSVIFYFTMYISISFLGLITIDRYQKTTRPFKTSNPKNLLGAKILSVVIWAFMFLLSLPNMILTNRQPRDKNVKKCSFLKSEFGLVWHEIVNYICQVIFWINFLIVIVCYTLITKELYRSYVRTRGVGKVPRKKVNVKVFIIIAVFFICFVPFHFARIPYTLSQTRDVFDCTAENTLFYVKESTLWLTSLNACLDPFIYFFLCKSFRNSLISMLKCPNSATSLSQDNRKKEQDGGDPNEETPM
Chain of P2Y purinoceptor 6 (Q15077 whole entry): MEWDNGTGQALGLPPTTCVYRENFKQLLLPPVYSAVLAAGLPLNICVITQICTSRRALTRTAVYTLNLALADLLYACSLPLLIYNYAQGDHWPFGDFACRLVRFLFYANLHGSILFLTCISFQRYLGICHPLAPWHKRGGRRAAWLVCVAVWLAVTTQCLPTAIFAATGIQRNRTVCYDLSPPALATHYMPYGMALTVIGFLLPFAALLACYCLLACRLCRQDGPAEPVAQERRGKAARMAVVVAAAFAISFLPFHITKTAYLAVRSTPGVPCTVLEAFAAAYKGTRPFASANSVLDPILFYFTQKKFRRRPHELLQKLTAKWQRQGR
Chain of P2Y purinoceptor 1 (P47900 whole entry): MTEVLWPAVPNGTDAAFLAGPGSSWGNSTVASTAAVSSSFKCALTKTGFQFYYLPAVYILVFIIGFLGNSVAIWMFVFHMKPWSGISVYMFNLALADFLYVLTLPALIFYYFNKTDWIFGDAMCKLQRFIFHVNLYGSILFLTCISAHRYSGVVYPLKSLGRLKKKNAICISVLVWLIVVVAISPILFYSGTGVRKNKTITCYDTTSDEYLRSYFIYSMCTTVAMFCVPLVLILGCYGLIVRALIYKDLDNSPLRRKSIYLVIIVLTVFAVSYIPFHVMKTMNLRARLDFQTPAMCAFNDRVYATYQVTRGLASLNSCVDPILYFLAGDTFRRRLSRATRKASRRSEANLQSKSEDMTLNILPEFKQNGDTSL
Chain of P2Y purinoceptor 2 (P41231 whole entry): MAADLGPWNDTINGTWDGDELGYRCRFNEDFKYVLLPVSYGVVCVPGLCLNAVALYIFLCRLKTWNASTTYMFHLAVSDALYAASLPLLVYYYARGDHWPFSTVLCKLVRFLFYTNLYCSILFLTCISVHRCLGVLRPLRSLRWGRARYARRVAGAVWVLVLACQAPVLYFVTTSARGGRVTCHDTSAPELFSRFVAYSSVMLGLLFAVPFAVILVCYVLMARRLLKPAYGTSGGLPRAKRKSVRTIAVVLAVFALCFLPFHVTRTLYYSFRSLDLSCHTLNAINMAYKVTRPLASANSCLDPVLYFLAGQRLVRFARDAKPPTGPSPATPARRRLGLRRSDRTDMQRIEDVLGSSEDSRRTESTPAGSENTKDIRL

| SMILES | IC50 (P2Y purinoceptor 4 [1]) | IC50 (P2Y purinoceptor 1) | IC50 (P2Y purinoceptor 2) | IC50 (P2Y purinoceptor 6) | IC50 (P2Y purinoceptor 12 [2]) | inhibition (P2Y purinoceptor 4 [3]) | Kb (P2Y purinoceptor 12 [4]) |
| --- | --- | --- | --- | --- | --- | --- | --- |
| Cc1ccc(Sc2ccc(Nc3cc(S(=O)(=O)O)c(N)c4c3C(=O)c3ccccc3C4=O)cc2)c(C)c1 | 0.233 µM | 5.48 µM | 8.54 µM | 12.5 µM | 2.41 µM | Active |  |
| Nc1c(S(=O)(=O)O)cc(Nc2ccc(Nc3ccccc3)c(S(=O)(=O)O)c2)c2c1C(=O)c1ccccc1C2=O |  |  |  |  |  |  | 0.000158 µM |
